From ChEMBL document CHEMBL2331340, “Novel antitumor indolizino[6,7-b]indoles with multiple modes of action: DNA cross-linking and topoisomerase I and II inhibition” (J Med Chem, 2013)
Active and inactive are the calls of the source. No cut-off for these calls is given here.

Legend:
Mus musculus [1] = experiment: Toxicity in nude mouse xenografted with human A549 cells assessed as body weight loss at 60 mg/kg, iv tid administered 2 days measured for 20 days; format: organism-based; set-up: dose 60 mg/kg, route intravenous; conditions: in vivo, 480 h
A549 [2] = experiment: Antitumor activity against human A549 cells xenografted in nude mouse assessed as tumor growth inhibition at 60 mg/kg, iv tid administered 2 days measured on day 20 relative to vehicle-treated control; format: functional; conditions: read-out: TGI
[3] = target: T1, DNA topoisomerase 1 (Homo sapiens) (UniProt P11387); experiment: Inhibition of DNA topoisomerase 1 (unknown origin)-mediated relaxation of supercoiled pHOT DNA at 25 to 100 uM after 30 to 45 mins by agarose gel electrophoresis
T1 sequence (whole entry): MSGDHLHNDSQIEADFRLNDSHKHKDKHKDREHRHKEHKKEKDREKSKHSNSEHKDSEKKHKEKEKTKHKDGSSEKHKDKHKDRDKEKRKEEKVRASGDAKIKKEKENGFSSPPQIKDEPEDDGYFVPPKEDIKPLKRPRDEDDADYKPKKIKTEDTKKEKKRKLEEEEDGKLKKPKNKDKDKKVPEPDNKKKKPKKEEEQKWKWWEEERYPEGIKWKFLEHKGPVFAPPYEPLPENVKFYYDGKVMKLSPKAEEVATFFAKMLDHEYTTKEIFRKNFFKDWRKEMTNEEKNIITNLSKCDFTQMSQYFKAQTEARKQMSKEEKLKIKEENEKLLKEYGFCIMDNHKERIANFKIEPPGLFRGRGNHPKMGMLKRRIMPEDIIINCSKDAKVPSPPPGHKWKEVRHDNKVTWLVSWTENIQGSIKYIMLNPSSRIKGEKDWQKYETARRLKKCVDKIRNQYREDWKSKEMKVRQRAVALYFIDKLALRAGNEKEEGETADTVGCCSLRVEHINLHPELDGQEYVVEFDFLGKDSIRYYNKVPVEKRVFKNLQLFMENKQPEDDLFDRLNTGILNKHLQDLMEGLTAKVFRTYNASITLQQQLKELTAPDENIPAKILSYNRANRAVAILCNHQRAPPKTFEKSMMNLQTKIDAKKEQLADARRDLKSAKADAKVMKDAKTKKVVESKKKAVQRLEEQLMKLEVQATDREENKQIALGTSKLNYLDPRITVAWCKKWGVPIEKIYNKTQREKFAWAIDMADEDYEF
In short: (§1)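 Supercoiled pHOT DNA (200 ng) and compound in 10 mM Tris-HCl pH 7.9 with 1 mM EDTA at 37 °C. Reaction started with 1 unit topo I, run 30−45 min, stopped with 10% SDS. Products separated on 1% agarose at 50 V for 90 min and stained with ethidium bromide.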

Mus musculus [4] = experiment: Toxicity in nude mouse xenografted with human HT-29 cells assessed as body weight loss at 60 mg/kg, iv tid administered 2 days measured for 20 days; format: organism-based; set-up: dose 60 mg/kg, route intravenous; conditions: in vivo, 480 h
HT-29 [5] = experiment: Antitumor activity against human HT-29 cells xenografted in nude mouse assessed as tumor growth inhibition at 60 mg/kg, iv tid administered 2 days measured on day 20; format: functional, organism-based; set-up: dose 60 mg/kg
HT-29 [6] = experiment: Antitumor activity against human HT-29 cells xenografted in nude mouse assessed as tumor growth inhibition at 60 mg/kg, iv tid administered 2 days measured on day 22; format: functional, organism-based; set-up: dose 60 mg/kg
[7] = Cytotoxicity against human MES-SA/Dx5 cells after 72 hrs by Presto Blue assay; format: functional, cell-based; conditions: MES-SA/Dx5, 72 h
In short: (§2)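 MES-SA and doxorubicin-resistant MES-SA/dx5 cells exposed for 72 h, then PrestoBlue added for 3 h at 37 °C, absorbance read at 570 and 600 nm. IC50 by median-effect analysis of six or seven concentrations; mean ± STDEV of three to six independent experiments.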

KB = experiment: Cytotoxicity against human KB cells after 72 hrs by Alamar blue assay
[8] = target: T1, DNA topoisomerase 1 (Homo sapiens); experiment: Inhibition of DNA topoisomerase 1 (unknown origin)-mediated relaxation of supercoiled pHOT DNA at 25 to 200 uM after 30 to 45 mins by agarose gel electrophoresis; in short: as §1
[9] = target: DNA topoisomerase 2-alpha (Homo sapiens) (UniProt P11388); experiment: Inhibition of DNA topoisomerase 2 (unknown origin)-mediated relaxation of supercoiled pHOT DNA after 30 to 45 mins by agarose gel electrophoresis
DNA topoisomerase 2-alpha (Homo sapiens), sequence (P11388 whole entry): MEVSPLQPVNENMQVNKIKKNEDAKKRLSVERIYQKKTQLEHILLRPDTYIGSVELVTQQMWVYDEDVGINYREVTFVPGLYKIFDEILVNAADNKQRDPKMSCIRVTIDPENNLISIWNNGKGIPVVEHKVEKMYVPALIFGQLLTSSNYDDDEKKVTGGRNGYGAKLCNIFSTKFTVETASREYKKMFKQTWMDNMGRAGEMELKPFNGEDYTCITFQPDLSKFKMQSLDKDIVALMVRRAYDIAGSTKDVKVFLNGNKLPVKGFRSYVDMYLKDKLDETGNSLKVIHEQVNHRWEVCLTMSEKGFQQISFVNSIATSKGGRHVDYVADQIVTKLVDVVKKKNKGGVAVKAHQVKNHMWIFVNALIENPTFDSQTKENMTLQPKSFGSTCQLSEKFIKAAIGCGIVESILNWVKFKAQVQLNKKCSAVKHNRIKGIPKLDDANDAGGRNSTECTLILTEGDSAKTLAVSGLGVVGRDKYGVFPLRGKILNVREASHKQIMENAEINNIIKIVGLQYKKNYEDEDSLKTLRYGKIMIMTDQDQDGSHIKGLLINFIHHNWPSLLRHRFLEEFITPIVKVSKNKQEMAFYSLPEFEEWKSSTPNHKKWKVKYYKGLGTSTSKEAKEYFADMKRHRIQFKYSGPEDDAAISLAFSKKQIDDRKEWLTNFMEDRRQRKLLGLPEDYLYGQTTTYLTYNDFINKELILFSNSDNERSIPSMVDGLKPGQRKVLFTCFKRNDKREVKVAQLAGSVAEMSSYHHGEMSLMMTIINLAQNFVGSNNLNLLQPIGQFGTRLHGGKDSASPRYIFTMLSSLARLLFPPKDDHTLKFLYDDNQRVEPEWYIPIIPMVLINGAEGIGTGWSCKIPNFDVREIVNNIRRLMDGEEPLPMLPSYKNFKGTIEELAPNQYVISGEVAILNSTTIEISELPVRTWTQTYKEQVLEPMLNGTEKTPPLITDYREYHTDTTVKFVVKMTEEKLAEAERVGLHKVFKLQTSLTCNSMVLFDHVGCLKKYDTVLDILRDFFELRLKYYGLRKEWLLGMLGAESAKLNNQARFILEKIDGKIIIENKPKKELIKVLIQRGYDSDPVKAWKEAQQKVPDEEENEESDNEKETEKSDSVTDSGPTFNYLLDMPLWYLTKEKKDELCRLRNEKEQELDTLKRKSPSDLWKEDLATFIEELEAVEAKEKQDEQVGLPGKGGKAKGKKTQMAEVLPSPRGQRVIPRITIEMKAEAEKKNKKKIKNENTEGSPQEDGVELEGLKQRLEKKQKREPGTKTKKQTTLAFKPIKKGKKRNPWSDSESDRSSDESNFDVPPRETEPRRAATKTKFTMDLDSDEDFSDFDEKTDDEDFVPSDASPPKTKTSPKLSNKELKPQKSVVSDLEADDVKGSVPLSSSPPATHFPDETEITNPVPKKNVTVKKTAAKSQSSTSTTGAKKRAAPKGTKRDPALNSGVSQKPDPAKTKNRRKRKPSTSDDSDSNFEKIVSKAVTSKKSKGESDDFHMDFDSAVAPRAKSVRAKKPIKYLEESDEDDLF
In short: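 Supercoiled pHOT DNA (125 ng) with compound in buffer stated as 0.5 M Tris-HCl pH 8.0, 1.5 M NaCl, 100 mM MgCl2, 5 mM DTT, 300 μg/mL BSA, 20 mM ATP, at 37 °C. Methods state 6 units topo II, figure legend 5 units; 30−45 min, SDS stop. Products run on 1% agarose and stained with ethidium bromide.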

MES-SA = experiment: Resistance factor, ratio of IC50 for human MES-SA/Dx5 cells to IC50 for human MES-SA cells; format: functional
[10] = Cytotoxicity against human HEL299 cells; format: cell-based; conditions: HEL 299
A549 [11] = experiment: Cytotoxicity against human A549 cells after 72 hrs by Alamar blue assay; format: functional, cell-based; conditions: A549, 72 h
In short: (§3)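 Cells exposed to compound for 72 h, then Alamar blue added with a further 10−12 h at 37 °C and a spectrophotometric read. IC50 from six or seven concentrations by median-effect analysis; mean ± STDEV, n = 3. CL141T is a line derived from a patient lung tumor passaged as a SCID mouse xenograft.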

PC-3 = experiment: Cytotoxicity against human PC3 cells after 72 hrs by Alamar blue assay; format: functional, cell-based; conditions: PC-3, 72 h; in short: as §3
[12] = Cytotoxicity against human CL141T cells after 72 hrs by Alamar blue assay; format: functional, cell-based; in short: as §3
MX1 = experiment: Cytotoxicity against human MX1 cells after 72 hrs by SRB assay; format: functional, cell-based; conditions: MX1, 72 h
[13] = Cytotoxicity against human KB-VIN10 cells after 72 hrs by Alamar blue assay; conditions: KB-VIN10, 72 h
[14] = Cytotoxicity against human OECM1 cells after 72 hrs by Alamar blue assay; format: functional, cell-based; conditions: OECM1, 72 h; in short: as §3
[15] = Resistance factor, ratio of IC50 for human KB-VIN10 cells to IC50 for human KB cells; format: functional
HT-29 [16] = experiment: Cytotoxicity against human HT-29 cells after 72 hrs by Alamar blue assay; format: functional, cell-based; conditions: HT-29, 72 h; in short: as §3
HCT-116 = experiment: Cytotoxicity against human HCT116 cells after 72 hrs by Alamar blue assay; format: functional, cell-based; conditions: HCT-116, 72 h; in short: as §3
CCRF-CEM = experiment: Cytotoxicity against human CCRF-CEM cells after 72 hrs by XTT assay; format: functional, cell-based
In short: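 CCRF-CEM T-ALL cells incubated with compound for 72 h. XTT with phenazine methosulfate then added for 6 h at 37 °C, absorbance read at 450 and 630 nm. IC50 from six or seven concentrations by median-effect analysis; mean ± STDEV, n = 3.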

[17] = Cytotoxicity against human MES-SA cells after 72 hrs by Presto Blue assay; format: functional, cell-based; in short: as §2

CCc1c2c(nc3ccc(OC(=O)N4CCC(N5CCCCC5)CC4)cc13)-c1cc3c(c(=O)n1C2)COC(=O)[C@]3(O)CC [IRINOTECAN]
Activity (Mus musculus [1]): Toxic
inhibition in vivo at 60 mg/kg (A549 [2]): 50%
inhibition [3]: Active
Activity (Mus musculus [4]): Toxic
TGI (HT-29 [5]): Active
TGI (HT-29 [6]): inactive

CCNC(=O)OCc1c(COC(=O)NCC)c2n(c1C)Cc1c(c3ccccc3n1C)C2
IC50 [7]: 280 nM
IC50 (KB): 2750 nM
inhibition [8]: Active
inhibition [9]: Dose-dependent effect
Ratio IC50 (MES-SA): 0.36
IC50 [10]: 15500 nM
IC50 (A549 [11]): 4830 nM
IC50 (PC-3): 4110 nM
IC50 [12]: 2840 nM
IC50 (MX1): 460 nM
IC50 [13]: 2600 nM
IC50 [14]: 1900 nM
Ratio IC50 [15]: 0.94
IC50 (HT-29 [16]): 11300 nM
IC50 (HCT-116): 2330 nM
IC50 (CCRF-CEM): 40 nM
IC50 [17]: 780 nM
